Results from ChEMBL document CHEMBL4028864 (J Med Chem, 2017).

What was measured:
[1] = target: Histone deacetylase 1 (Homo sapiens, UniProt Q13547); experiment: Inhibition of C-terminal FLAG His tagged full length human recombinant HDAC1 (1 to 482 residues) expressed in baculovirus infected sf21 cells using RHKKAc as substrate in presence of ATP
[2] = target: T1, Protein deacetylase HDAC6 (Homo sapiens, UniProt Q9UBN7); experiment: Inhibition of N-terminal GST tagged human HDAC6 (1 to 1215 residues) expressed in baculovirus infected insect cells using RHKKAc as substrate in presence of ATP
T1 sequence (Q9UBN7 whole entry): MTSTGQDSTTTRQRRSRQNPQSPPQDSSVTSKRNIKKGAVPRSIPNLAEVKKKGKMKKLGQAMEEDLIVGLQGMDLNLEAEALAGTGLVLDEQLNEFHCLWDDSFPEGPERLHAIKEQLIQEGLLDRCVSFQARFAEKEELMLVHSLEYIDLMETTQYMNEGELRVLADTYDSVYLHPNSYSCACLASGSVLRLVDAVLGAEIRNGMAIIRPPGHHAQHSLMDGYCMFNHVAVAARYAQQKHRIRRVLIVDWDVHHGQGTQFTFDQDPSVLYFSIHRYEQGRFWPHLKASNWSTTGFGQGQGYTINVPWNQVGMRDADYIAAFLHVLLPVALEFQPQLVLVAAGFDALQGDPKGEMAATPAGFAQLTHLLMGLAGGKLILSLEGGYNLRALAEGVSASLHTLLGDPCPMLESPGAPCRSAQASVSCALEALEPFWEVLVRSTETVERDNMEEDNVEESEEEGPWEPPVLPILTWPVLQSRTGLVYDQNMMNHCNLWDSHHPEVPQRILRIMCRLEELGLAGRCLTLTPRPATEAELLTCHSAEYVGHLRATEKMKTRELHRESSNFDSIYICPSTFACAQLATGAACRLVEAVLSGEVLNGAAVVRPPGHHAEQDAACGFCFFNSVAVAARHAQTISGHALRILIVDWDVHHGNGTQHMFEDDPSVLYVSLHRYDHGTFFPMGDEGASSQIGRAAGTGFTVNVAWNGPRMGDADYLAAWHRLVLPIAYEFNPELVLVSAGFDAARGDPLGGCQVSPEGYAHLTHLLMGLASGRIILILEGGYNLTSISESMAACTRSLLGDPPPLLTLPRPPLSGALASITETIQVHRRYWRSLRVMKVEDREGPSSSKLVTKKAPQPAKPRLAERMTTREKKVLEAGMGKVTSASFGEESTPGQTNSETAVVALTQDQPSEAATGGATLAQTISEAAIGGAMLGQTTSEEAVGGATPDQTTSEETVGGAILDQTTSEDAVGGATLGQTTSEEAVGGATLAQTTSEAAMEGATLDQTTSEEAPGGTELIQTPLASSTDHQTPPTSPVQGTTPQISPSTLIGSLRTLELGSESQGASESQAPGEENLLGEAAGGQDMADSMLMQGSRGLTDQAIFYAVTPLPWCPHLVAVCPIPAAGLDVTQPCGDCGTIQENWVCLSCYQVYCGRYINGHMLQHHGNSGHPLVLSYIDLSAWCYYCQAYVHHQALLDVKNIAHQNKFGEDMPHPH

[3] = target: T2, Tyrosine-protein kinase JAK2 (Homo sapiens, UniProt O60674); experiment: Inhibition of human JAK2 using poly[Glu:Tyr] as substrate in presence of [gamma-33P]-ATP
[4] = tested on: MDA-MB-231; experiment: cells; type: functional, cell-based; settings: Homo sapiens, MDA-MB-231, 72 h
[5] = tested on: MCF7; experiment: cells; type: functional, cell-based; settings: Homo sapiens, MCF7, 72 h
[6] = tested on: HCT-116; experiment: Antiproliferative activity against human HCT116 cells after 72 hrs by MTT assay; type: functional, cell-based; settings: HCT-116, 72 h
[7] = tested on: PC-3; experiment: cells; type: functional, cell-based; settings: Homo sapiens, PC-3, 72 h
[8] = tested on: HL-60; experiment: Antiproliferative activity against human HL60 cells; type: functional, cell-based
[9] = tested on: HEL 92.1.7; experiment: cells; type: functional, cell-based; settings: Homo sapiens, HEL 92.1.7, 36 h
[10] = tested on: Jurkat; experiment: cells; type: functional, cell-based; settings: Homo sapiens
[11] = target: T2, Tyrosine-protein kinase JAK2; experiment: Binding affinity to N-terminal His tagged human recombinant JAK2 (1014 to 1132 residues) expressed in Escherichia coli after 300 mins by LC/MS analysis; settings: read-out: Kd(app)
How it was run: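 JAK2 in Tris/glycerol/urea storage buffer was exchanged into sodium phosphate/NaCl pH 7.5 and immobilized on periodate-oxidized diol silica (Schiff base, NaBH3CN, 116 h, 4 °C), then packed into a 35 × 0.5 mm column. Compounds were run at 10 μM final (50 μM for one analyte) in 20 mM ammonium acetate pH 6.8 at 20 μL/min. Detection was by SIM [M+H]+, with DMSO as void marker. Retention time was taken from the EIC peak apex, n = 3, with runs up to 300 min.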

[12] = tested on: HL-60; experiment: Antiproliferative activity against human HL60 cells at 4 uM after 36 hrs by PrestoBlue dye based assay relative to control; type: functional
[13] = tested on: KMS-12-BM; experiment: cells; type: functional, cell-based; settings: Homo sapiens, 48 h
[14] = cells; type: ADME, cell-based; settings: Homo sapiens, AC10, 24 h
[15] = target: Histone deacetylase 8 (Homo sapiens, UniProt Q9BY41); experiment: Inhibition of C-terminal His tagged human recombinant HDAC8 (1 to 377 residues) expressed in Baculovirus infected insect cells in presence of ATP
How it was run: (§1)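 HDAC enzyme inhibition was run by a contract laboratory.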

[16] = target: Histone deacetylase 9 (Homo sapiens, UniProt Q9UKV0); experiment: Inhibition of HDAC9 (unknown origin) in presence of ATP; how it was run: as §1
[17] = target: Tyrosine-protein kinase JAK1 (Homo sapiens, UniProt P23458); experiment: Inhibition of human JAK1 using poly[Glu:Tyr] as substrate in presence of [gamma-33P]-ATP
How it was run: (§2)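 Kinase inhibition was tested by radiometric "Hotspot" profiling at a contract laboratory with 10 μM ATP.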

[18] = target: T3, Tyrosine-protein kinase JAK3 (Homo sapiens, UniProt P52333); experiment: Inhibition of human JAK3 using GEEEEYFELVKKKK as substrate in presence of [gamma-33P]-ATP; how it was run: as §2
T3 sequence (P52333 whole entry): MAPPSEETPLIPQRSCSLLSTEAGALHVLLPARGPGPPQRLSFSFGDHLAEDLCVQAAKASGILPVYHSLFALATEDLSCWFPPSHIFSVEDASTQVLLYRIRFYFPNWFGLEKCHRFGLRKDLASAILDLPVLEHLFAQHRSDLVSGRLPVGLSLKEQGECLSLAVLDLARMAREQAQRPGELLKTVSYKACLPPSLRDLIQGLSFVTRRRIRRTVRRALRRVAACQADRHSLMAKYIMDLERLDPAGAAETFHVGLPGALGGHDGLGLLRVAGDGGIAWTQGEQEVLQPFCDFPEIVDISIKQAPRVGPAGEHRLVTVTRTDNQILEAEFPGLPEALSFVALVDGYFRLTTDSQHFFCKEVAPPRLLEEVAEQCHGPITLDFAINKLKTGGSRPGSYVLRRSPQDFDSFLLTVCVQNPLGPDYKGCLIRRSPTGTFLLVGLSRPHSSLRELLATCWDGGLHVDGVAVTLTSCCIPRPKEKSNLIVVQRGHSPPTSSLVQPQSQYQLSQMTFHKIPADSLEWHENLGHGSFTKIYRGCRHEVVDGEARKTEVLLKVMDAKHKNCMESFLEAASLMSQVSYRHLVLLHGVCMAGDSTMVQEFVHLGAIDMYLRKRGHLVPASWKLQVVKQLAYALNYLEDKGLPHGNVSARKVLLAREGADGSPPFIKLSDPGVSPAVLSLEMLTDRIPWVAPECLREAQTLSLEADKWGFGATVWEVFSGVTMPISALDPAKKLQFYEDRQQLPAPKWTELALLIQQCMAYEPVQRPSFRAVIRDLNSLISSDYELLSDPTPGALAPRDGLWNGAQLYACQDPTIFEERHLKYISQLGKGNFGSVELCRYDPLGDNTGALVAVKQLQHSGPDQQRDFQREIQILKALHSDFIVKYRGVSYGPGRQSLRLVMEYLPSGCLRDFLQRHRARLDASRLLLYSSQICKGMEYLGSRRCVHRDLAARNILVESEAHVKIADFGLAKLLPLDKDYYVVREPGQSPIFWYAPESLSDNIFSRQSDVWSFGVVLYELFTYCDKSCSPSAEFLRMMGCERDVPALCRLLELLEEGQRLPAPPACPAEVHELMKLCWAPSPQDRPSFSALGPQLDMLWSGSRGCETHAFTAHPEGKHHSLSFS

[19] = target: Non-receptor tyrosine-protein kinase TYK2 (Homo sapiens, UniProt P29597); experiment: Inhibition of human TYK2 using KKSRGDYMTMQIG as substrate in presence of [gamma-33P]-ATP; how it was run: as §2
[20] = target: Histone deacetylase 2 (Homo sapiens, UniProt Q92769); experiment: Inhibition of C-terminal GST tagged human recombinant HDAC2 (1 to 488 residues) expressed in Baculovirus infected insect cells in presence of ATP; how it was run: as §1
[21] = target: Histone deacetylase 3/Nuclear receptor corepressor 2 (HDAC3/NCoR2) (Homo sapiens, UniProt O15379); experiment: Inhibition of human recombinant HDAC3 (1 to 428 residues)/N-terminal GST-tagged NCOR2 (395 to 489 residues) expressed in Baculovirus infected insect cells in presence of ATP; how it was run: as §1
[22] = target: Histone deacetylase 4 (Homo sapiens) (UniProt P56524); experiment: Inhibition of N-terminal GST tagged/C-terminal His tagged human recombinant HDAC4 (627 to 1084 residues) expressed in Baculovirus infected insect cells in presence of ATP; settings: concentration not given here; how it was run: as §1
[23] = target: Histone deacetylase 5 (Homo sapiens, UniProt Q9UQL6); experiment: Inhibition of C-terminal His tagged human recombinant HDAC5 (657 to 1123 residues) expressed in Baculovirus infected insect cells in presence of ATP; how it was run: as §1
[24] = target: Polyamine deacetylase HDAC10 (Homo sapiens, UniProt Q969S8); experiment: Inhibition of human HDAC10 using fluorogenic peptide from p53 residues 379 to 382 as substrate in presence of ATP; how it was run: as §1
[25] = target: Histone deacetylase 11 (Homo sapiens) (UniProt Q96DB2); experiment: Inhibition of C-terminal His tagged human recombinant HDAC11 (1 to 347 residues) expressed in Baculovirus infected insect cells at 10 uM in presence of ATP relative to control; how it was run: as §1
[26] = target: Histone deacetylase 7 (Homo sapiens) (UniProt Q8WUI4); experiment: Inhibition of N-terminal GST tagged human recombinant HDAC7 (518 to 991 residues) expressed in Baculovirus infected insect cells at 10 uM in presence of ATP relative to control; how it was run: as §1
[27] = tested on: KMS-12-BM; experiment: Antiproliferative activity against human KMS-12-BM cells assessed as cell viability at 10 uM after 48 hrs by CellTiter-Glo luminescent assay relative to control; type: functional
[28] = tested on: OPM-2; experiment: Antiproliferative activity against human OPM2 cells assessed as cell viability at 10 uM after 48 hrs by CellTiter-Glo luminescent assay relative to control; type: functional
[29] = tested on: MOLM-14; experiment: Antiproliferative activity against human MOLM14 cells assessed as cell viability at 10 uM after 48 hrs by CellTiter-Glo luminescent assay relative to control; type: functional
[30] = tested on: MV4-11; experiment: Antiproliferative activity against human MV4-11 cells assessed as cell viability at 10 uM after 48 hrs by CellTiter-Glo luminescent assay relative to control; type: functional

T2 sequence (O60674 whole entry): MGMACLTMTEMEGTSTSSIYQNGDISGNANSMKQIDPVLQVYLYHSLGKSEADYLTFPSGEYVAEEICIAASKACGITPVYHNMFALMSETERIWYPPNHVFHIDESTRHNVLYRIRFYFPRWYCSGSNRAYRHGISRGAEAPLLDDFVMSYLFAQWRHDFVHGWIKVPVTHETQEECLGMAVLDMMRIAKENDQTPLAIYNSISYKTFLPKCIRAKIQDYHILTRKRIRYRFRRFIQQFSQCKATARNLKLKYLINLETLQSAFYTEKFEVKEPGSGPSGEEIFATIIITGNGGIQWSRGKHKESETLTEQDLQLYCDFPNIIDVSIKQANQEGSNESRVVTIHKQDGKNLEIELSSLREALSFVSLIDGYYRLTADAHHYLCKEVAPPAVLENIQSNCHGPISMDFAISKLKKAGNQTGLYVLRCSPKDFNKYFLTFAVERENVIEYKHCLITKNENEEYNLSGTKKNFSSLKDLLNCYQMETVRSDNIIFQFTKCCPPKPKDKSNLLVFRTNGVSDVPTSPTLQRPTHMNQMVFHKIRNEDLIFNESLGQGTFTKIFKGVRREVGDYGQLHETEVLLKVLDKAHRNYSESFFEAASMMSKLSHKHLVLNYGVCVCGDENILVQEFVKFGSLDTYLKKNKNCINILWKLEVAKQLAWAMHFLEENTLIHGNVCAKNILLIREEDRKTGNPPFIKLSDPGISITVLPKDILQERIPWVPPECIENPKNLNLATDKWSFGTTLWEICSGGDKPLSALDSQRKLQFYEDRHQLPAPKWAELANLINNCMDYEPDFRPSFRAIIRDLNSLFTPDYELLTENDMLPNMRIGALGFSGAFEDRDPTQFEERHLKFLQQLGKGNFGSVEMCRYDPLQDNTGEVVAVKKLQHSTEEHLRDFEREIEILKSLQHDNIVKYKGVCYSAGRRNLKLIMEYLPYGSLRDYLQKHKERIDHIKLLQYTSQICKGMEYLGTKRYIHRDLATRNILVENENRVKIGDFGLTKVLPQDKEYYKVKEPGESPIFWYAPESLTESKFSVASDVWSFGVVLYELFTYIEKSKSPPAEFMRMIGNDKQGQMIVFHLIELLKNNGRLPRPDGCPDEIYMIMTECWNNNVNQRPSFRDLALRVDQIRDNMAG
Chain of Histone deacetylase 1 (Q13547 whole entry, the tested form may be a part): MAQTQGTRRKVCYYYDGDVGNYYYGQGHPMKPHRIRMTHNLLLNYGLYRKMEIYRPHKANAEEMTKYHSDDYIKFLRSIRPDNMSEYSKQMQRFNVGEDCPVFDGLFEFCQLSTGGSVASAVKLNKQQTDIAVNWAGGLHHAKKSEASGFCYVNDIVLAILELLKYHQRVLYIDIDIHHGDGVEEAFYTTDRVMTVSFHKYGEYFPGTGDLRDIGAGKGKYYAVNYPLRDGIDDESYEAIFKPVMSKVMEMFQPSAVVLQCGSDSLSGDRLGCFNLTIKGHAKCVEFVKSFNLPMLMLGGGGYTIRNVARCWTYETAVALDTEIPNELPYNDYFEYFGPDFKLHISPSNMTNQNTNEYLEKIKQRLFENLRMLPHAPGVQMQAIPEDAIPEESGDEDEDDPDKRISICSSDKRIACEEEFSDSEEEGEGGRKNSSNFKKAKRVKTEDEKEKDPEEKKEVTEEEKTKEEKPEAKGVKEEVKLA
Chain of Histone deacetylase 11 (Homo sapiens) (Q96DB2 whole entry, the tested form may be a part): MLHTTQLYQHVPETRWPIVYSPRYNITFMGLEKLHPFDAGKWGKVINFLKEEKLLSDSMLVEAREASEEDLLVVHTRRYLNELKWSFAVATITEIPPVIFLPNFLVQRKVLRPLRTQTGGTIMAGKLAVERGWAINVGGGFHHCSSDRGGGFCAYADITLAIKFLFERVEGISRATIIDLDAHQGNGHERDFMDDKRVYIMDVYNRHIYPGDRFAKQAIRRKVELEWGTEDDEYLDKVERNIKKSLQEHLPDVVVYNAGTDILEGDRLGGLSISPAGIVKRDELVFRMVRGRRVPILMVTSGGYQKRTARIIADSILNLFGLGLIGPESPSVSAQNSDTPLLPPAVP
Chain of Histone deacetylase 3/Nuclear receptor corepressor 2 (HDAC3/NCoR2) (O15379 whole entry, the tested form may be a part): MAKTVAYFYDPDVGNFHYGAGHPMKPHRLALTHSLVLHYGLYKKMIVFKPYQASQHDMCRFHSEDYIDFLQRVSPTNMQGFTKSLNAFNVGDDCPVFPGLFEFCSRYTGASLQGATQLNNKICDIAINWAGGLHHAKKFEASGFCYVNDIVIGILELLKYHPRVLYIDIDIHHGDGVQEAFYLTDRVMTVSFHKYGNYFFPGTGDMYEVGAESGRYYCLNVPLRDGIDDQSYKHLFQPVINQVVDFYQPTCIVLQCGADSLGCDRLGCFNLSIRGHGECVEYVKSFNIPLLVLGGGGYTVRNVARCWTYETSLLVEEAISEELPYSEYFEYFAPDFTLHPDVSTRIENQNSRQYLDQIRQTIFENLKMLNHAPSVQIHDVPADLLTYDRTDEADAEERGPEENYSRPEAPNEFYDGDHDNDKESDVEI
Chain of Histone deacetylase 3/Nuclear receptor corepressor 2 (HDAC3/NCoR2) (Q9Y618 whole entry, further chain, the tested form may be a part): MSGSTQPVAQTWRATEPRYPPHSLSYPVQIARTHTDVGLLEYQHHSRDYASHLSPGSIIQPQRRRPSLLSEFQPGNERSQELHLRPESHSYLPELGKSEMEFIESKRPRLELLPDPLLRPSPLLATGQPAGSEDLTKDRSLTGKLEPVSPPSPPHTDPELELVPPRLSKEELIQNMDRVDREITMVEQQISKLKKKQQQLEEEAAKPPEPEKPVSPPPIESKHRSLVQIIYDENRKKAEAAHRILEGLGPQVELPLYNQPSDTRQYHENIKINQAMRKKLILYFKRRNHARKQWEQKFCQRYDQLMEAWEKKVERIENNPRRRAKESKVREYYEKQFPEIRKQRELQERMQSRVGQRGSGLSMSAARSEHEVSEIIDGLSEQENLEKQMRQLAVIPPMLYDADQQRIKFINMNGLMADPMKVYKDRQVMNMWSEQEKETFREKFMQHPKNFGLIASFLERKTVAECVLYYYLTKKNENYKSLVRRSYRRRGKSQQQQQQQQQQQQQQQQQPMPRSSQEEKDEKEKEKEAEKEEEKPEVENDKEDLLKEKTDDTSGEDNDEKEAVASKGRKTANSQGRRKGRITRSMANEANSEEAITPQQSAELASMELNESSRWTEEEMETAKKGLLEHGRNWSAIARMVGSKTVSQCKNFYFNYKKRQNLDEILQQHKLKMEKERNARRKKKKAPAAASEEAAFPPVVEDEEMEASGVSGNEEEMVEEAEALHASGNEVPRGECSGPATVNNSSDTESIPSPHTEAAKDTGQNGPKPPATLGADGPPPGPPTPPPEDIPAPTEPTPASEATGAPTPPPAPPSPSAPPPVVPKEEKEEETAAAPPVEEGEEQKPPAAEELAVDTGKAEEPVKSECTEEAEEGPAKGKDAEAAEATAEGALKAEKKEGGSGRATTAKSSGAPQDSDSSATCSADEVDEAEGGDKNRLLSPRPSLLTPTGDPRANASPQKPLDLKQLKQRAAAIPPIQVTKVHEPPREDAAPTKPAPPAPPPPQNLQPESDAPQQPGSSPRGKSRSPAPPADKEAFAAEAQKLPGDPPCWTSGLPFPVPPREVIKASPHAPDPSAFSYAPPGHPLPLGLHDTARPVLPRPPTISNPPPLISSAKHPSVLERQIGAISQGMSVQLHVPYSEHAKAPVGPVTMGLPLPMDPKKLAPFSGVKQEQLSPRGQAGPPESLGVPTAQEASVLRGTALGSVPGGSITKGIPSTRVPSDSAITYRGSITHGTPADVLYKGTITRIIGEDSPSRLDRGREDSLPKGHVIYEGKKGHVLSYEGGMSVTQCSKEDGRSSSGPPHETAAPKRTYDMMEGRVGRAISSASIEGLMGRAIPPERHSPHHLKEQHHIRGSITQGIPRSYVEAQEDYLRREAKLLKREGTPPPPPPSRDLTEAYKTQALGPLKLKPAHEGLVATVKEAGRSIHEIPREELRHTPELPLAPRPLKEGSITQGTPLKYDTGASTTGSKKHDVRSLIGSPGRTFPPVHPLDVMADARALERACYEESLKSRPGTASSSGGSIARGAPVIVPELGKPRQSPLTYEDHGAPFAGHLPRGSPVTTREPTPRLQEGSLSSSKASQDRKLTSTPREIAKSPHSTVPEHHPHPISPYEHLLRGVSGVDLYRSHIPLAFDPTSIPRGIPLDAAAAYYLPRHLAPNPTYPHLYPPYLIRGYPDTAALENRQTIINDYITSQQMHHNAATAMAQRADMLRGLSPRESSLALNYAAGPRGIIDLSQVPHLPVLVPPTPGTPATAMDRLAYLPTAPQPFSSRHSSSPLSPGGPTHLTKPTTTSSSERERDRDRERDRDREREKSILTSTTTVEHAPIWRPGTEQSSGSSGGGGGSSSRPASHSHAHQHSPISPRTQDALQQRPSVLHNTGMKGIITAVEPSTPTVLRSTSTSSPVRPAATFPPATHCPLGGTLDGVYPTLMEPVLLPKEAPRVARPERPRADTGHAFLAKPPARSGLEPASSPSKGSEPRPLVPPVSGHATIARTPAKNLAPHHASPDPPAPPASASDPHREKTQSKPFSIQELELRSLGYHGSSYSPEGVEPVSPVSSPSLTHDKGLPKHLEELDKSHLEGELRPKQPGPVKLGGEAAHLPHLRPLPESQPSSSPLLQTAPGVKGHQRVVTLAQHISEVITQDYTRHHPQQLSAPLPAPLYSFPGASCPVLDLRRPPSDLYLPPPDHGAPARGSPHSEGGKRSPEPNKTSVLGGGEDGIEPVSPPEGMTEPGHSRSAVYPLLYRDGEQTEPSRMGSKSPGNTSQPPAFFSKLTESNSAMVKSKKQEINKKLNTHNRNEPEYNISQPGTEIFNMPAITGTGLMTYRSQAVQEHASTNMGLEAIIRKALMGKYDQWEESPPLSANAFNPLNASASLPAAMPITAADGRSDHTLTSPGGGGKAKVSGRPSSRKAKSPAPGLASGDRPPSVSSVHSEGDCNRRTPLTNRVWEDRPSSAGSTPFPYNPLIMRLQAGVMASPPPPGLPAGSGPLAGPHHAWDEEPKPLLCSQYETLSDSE

Structure (SMILES): O=C(/C=C/c1ccc(NCCCn2cc(-c3ncnc4[nH]ccc34)cn2)cc1)NO
- IC50 [1]: 2650 nM
- IC50 [2]: 148 nM
- IC50 [3]: 502 nM
- IC50 [4]: 13300 nM
- IC50 [5]: 14400 nM
- IC50 [6]: 25300 nM
- IC50 [7]: 17000 nM
- IC50 [8]: > 10000 nM
- IC50 [9]: > 4000 nM
- IC50 [10]: > 4000 nM
- Kd [11]: 200 nM

Structure (SMILES): O=C(CCCCCCOc1ccc2cc1COC/C=C/COCc1cccc(c1)-c1ccnc(n1)N2)NO
- IC50 [8]: 4000 nM
- IC50 [9]: 940 nM
- IC50 [10]: 1190 nM
- Activity [12]: 47%
- IC50 [13]: 2110 nM
- IC50 [14]: 2070 nM

Structure (SMILES): CC(CCCCCC(=O)NO)n1cc(-c2ncnc3[nH]ccc23)cn1 (stereo unspecified)
- IC50 [15]: 310 nM
- IC50 [16]: 8500 nM
- IC50 [1]: 6 nM
- IC50 [2]: 1 nM
- IC50 [3]: 65 nM
- IC50 [17]: 11 nM
- IC50 [18]: 436 nM
- IC50 [19]: 144 nM
- IC50 [20]: 47 nM
- IC50 [21]: 24 nM
- inhibition [22]: 8%
- IC50 [23]: 7400 nM
- IC50 [24]: 31 nM
- inhibition [25]: 40%
- inhibition [26]: 33%

Structure (SMILES): N#CC[C@H](C1CCCC1)n1cc(-c2ncnc3[nH]ccc23)cn1 [RUXOLITINIB]
- Activity [27]: 59%
- Activity [28]: 74%
- Activity [29]: 73%
- Activity [30]: 52%
